Bioassay records: PubChem, Johns Hopkins Ion Channel Center
In the library only some 3.8% were active in any assay of this set; here they are far more common.
KCNQ1 act: potentiators or activators of KCNQ1 channel, primary screen, cell-based, thallium flux, high-throughput; actives 0.35% (n = 310,000); AID 2648, 2010; Potassium voltage-gated channel subfamily KQT member 1 (Homo sapiens), P51787; CHO-K1 KCNQ1, thallium flux FluxOR fluorescence; stronger effect = higher value; B-score at 10 µM;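 active means fluorescence ratio B-score, a plate-corrected score, at least three library SD, with initial intensity B-score within 5 SD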
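assay system = CHO-K1 cells stably expressing KCNQ1 | medium = assay buffer, equal DMSO in all wells | timing = 37 °C overnight plating, 90-min dark dye load, 20-min compound pretreatment | measured by = kinetic FluxOR thallium fluorescence, 10-s 1-Hz baseline, 110-s post-stimulus read | measure = fluorescence change relative to baseline, converted to B score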
KCNK9 inh: KCNK9 potassium channel inhibitors, primary screen, HEK293 cells, thallium flux. Potassium channel subfamily K member 9 (Homo sapiens), Q9NPC2. FluxOR thallium flux fluorescence; stronger effect = lower value. B-score at 10 µM. actives 1.2% (n = 310,000). AID 488922, 2010;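 active means ratio B-score over 3 SD below the library mean, with starting fluorescence within 5 SD of its mean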;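 further: negative B-score means less thallium flux so channel inhibition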
KCNQ1 block: inhibitors of human KCNQ1 channel, primary screen, cell-based, thallium flux, high-throughput; actives 1.3% (n = 310,000); Potassium voltage-gated channel subfamily KQT member 1 (Homo sapiens), P51787; CHO-K1 KCNQ1, FluxOR thallium flux fluorescence; stronger effect = higher value; B-score at 10 µM;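 active means compounds whose thallium flux B-score, printed positive for inhibition, exceeds three library SD while starting fluorescence stays within three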;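 further: channel opened by potassium depolarization with thallium stimulus after 20 min compound exposure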
hERG rescue: hERG rescue from dofetilide block, primary screen, cell-based, CHO-hERG, FluxOR thallium flux, dofetilide IC70 | AID 1511, 2009 | actives 0.51% (n = 310,000) | dofetilide IC70 present | activation (rescue from dofetilide block), less the hit threshold, % at 10 µM;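 active means activation above the mean of controls blocked by dofetilide plus 5 SD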;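 further: thallium influx through hERG after potassium depolarization seen as dye fluorescence rise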
Kir21 inh: inhibitors of mouse Kir2.1 inward-rectifier potassium channel; HEK293-Kir2.1, FluxOR thallium flux fluorescence; stronger effect = lower value; actives 0.85% (n = 310,000); B-score at 10 µM;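 active means fluorescence ratio B-score at or below minus 3 SD of library scores, with starting-brightness B-score within 2 SD, cut at about -4.2 in these data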;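 further: channel flux triggered by added potassium and thallium sulfate stimulus; B-score of peak minus minimum fluorescence over baseline after thallium stimulus; more negative B-score means stronger Kir2.1 block with less thallium influx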
Target sequence (P35561 whole entry, looked up): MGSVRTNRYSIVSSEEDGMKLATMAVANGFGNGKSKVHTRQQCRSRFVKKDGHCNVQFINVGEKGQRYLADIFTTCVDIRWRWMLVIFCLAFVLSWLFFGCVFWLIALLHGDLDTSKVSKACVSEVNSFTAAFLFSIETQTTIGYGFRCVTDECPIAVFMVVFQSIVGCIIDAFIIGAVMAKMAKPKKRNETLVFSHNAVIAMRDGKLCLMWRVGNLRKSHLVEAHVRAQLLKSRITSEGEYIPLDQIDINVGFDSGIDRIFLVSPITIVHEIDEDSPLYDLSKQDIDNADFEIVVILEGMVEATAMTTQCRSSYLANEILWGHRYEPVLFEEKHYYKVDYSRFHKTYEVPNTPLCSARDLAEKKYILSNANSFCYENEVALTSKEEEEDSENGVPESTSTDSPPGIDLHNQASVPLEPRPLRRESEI
KCNK3 block: human KCNK3 channel inhibitors, primary screen, CHO cells, FluxOR thallium flux, B-score; actives 0.84% (n = 340,000); FluxOR fluorescence; stronger effect = lower value; B-score at 10 µM; Potassium channel subfamily K member 3 (Homo sapiens), O14649;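 active means B-score under library mean minus 4 SD, starting fluorescence ratio at most library mean plus 5 SD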;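 further: more negative B-score means stronger inhibition of thallium flux through KCNK3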
KCNK9 inh conf: KCNK9 potassium channel inhibitors, confirmation, HEK293 cells, thallium flux, duplicate | shares compounds with KCNK9 inh | FluxOR thallium flux fluorescence | inhibition, % at 10 µM | actives 43% (n = 4,900) | AID 492992, 2010;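 active means thallium signal inhibited by more than 5 SD of the compound-free buffer control wells, on both duplicate plates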;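 further: 0% = assay buffer control wells without compound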
Kir21 sel: mouse Kir2.1 channel inhibition, confirmation, selectivity assay for KCNK9 modulator project, cell-based, HEK293, thallium flux | actives 4% (n = 4,900) | shares compounds with KCNK9 inh | Kir2.1 cells, FluxOR thallium flux fluorescence | inhibition, % at 10 µM;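 active means thallium signal drop more than 5 SD beyond the mean of the no-compound control wells, seen in both duplicate plates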;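 further: signal is fluorescence rise after thallium addition divided by baseline fluorescence; plate controls were assay buffer only for no effect and full block by chlorpromazine control for full effect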
KCNK9 uninduced: thallium flux in non-induced HEK293 cells, confirmation, counter-screen for KCNK9 inhibitor project, cell-based, second counter screen, non-induced KCNK9-HEK293; shares compounds with KCNK9 inh; FluxOR thallium flux; inhibition, % at 10 µM; actives 40% (n = 4,900); AID 492997, 2010;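 active means thallium signal drop beyond 5 SD of the untreated control mean, on both duplicate plates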;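 further: plate controls were buffer only IC0 wells for no effect and SID17386958 at its maximal inhibitory level for full effect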
Active calls of the source: *.

How did Cc1ccc(C(=O)Oc2ccc3ccc(=O)oc3c2)cc1 do in these assays?
KCNQ1 act: inactive; KCNK9 inh: inactive; KCNQ1 block: inactive; hERG rescue: -4; Kir21 inh: -2.4; KCNK3 block: inactive

Results for Oc1[nH]c2ccccc2c1N=NC(=S)N1CCOCC1 ?
KCNQ1 act: inactive; KCNK9 inh: -13*; KCNQ1 block: inactive; hERG rescue: -21; Kir21 inh: 1.5; KCNK3 block: inactive; KCNK9 inh conf: 54%*; Kir21 sel: inactive; KCNK9 uninduced: 45%*

Results for O=C(Nc1nnc(-c2ccncc2)o1)c1ccccc1 ?
KCNQ1 act: inactive; KCNK9 inh: inactive; KCNQ1 block: inactive; hERG rescue: -8; Kir21 inh: 1.1; KCNK3 block: inactive

How did CN(C)c1ccc(C=c2c3cc([N+](=O)[O-])ccc3n3c2cc(-c2ccccc2)[n+]3C)cc1 do in these assays?
KCNK3 block: inactive

Results for CCCC[n+]1c(C)sc2cc(OC)ccc21 ?
KCNQ1 act: inactive; KCNK9 inh: inactive; KCNQ1 block: inactive; hERG rescue: -11; Kir21 inh: -0.09; KCNK3 block: inactive

Results for CCOC(=O)c1cccc(COC(=O)c2cccc(-c3nnc(-c4ccccc4)o3)c2)c1 ?
KCNQ1 act: inactive; KCNK9 inh: -19*; KCNQ1 block: inactive; hERG rescue: -17; Kir21 inh: -0.08; KCNK3 block: inactive; KCNK9 inh conf: 68%*; Kir21 sel: inactive; KCNK9 uninduced: 24%*

What do the screens show for `CC(C)C[C@@H](CN1CCC[C@@H]1CN1C(=O)C(=O)NC[C@@H]1Cc1ccccc1)N1C[C@H](Cc2ccccc2)N(CC2CCCCCC2)C(=O)C1=O`?
KCNK3 block: inactive

Results for COc1cc(C)ccc1OCCCCOc1ccccc1C(C)=O ?
KCNQ1 act: inactive; KCNK9 inh: inactive; KCNQ1 block: inactive; hERG rescue: -17; Kir21 inh: -2.1; KCNK3 block: inactive; KCNK9 inh conf: inactive; Kir21 sel: inactive; KCNK9 uninduced: inactive

What do the screens show for `COc1ccc(/C=N/NC2=NS(=O)(=O)c3ccccc32)cc1OC`?
KCNQ1 act: inactive; KCNK9 inh: inactive; KCNQ1 block: inactive; hERG rescue: -6; Kir21 inh: 0.35; KCNK3 block: inactive

How did CCOc1ccccc1NC(=O)C1C2CCC3C(CCC21)C3(Cl)Cl (centres undefined) do in these assays?
KCNQ1 act: inactive; KCNK9 inh: inactive; KCNQ1 block: inactive; hERG rescue: -7; Kir21 inh: -0.87; KCNK3 block: inactive; KCNK9 inh conf: inactive; Kir21 sel: inactive; KCNK9 uninduced: 32%*

Results for Cc1ccc(Cc2nnc3n(-c4ccccc4)nc(C(=O)c4ccccc4)n3c2=O)cc1 ?
KCNQ1 act: inactive; KCNK9 inh: inactive; KCNQ1 block: inactive; hERG rescue: -3; Kir21 inh: 0.22; KCNK3 block: inactive; KCNK9 inh conf: inactive; Kir21 sel: inactive; KCNK9 uninduced: inactive

How did COCCOc1cc(NC(=O)c2sccc2Oc2ccc([N+](=O)[O-])cc2F)c(Cl)cc1Cl do in these assays?
KCNQ1 act: inactive; KCNK9 inh: inactive; KCNQ1 block: 9*; hERG rescue: -5; Kir21 inh: 2.2; KCNK3 block: inactive; KCNK9 inh conf: inactive; Kir21 sel: inactive; KCNK9 uninduced: inactive

How did C[C@H](NC(=O)Cc1cccc2ccccc12)C(=O)N1CCOCC1 do in these assays?
KCNK3 block: inactive

How did O=C(CSCc1ccccc1)N1CCN(c2cccc(C(F)(F)F)c2)CC1 do in these assays?
KCNQ1 act: inactive; KCNK9 inh: inactive; KCNQ1 block: inactive; hERG rescue: -8; Kir21 inh: 2.6; KCNK3 block: inactive; KCNK9 inh conf: inactive; Kir21 sel: inactive; KCNK9 uninduced: inactive

Results for Cc1ccccc1CCNC(=O)C1CCC(=O)N(CCc2cccc(F)c2)C1 (centres undefined) ?
KCNQ1 act: inactive; KCNK9 inh: inactive; KCNQ1 block: inactive; hERG rescue: -13; Kir21 inh: -0.07; KCNK3 block: inactive

What do the screens show for `CC(C)c1ccc(NC2CCCN(C(=O)c3cccs3)C2)cc1` (centres undefined)?
KCNQ1 act: inactive; KCNK9 inh: inactive; KCNQ1 block: inactive; hERG rescue: -8; Kir21 inh: 0.11; KCNK3 block: inactive; KCNK9 inh conf: inactive; Kir21 sel: inactive; KCNK9 uninduced: inactive

How did Cc1ccc(C(C)C)c(OCc2nn(CC(=O)c3ccc(OC(F)F)cc3)c3[n+]2CCCCC3)c1 do in these assays?
KCNQ1 act: inactive; KCNK9 inh: -8.4*; KCNQ1 block: 9*; hERG rescue: -28; Kir21 inh: -2.3; KCNK3 block: inactive; KCNK9 inh conf: 51%*; Kir21 sel: inactive; KCNK9 uninduced: inactive

Results for CCOc1cc(/C=N/Nc2nc3ccccc3[nH]2)cc(Br)c1OCC(=O)N(C)C ?
KCNQ1 act: inactive; KCNK9 inh: -11*; KCNQ1 block: inactive; hERG rescue: -3; Kir21 inh: 1; KCNK3 block: inactive; KCNK9 inh conf: 58%*; Kir21 sel: inactive; KCNK9 uninduced: inactive

How did Cc1cc(C)c(C(=O)C2OC(=O)C(C)(C)C(=O)C2(C)C)c(C)c1 (centres undefined) do in these assays?
KCNQ1 act: inactive; KCNK9 inh: inactive; KCNQ1 block: inactive; hERG rescue: -11; Kir21 inh: 0.34; KCNK3 block: inactive; KCNK9 inh conf: inactive; Kir21 sel: inactive; KCNK9 uninduced: inactive
